Key:
[1] = tested on: P388; assay: Compound (25.6 mg/kg) was tested in vivo against P388 lymphocytic leukemia screen for Median survival time; type: functional, Mus musculus
Method in brief: (§1)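 Murine P388 lymphocytic leukemia, tumour implanted ip and drug also given ip; testing at Bristol-Myers. Median survival time recorded at the optimal dose (mg/kg per dose) beside concurrently run mitomycin C control; %T/C = treated median survival/control median survival × 100.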

[2] = tested on: P388; assay: Minimum effective dose observed for the substrate; type: functional; settings: Mus musculus, read-out: MED
Method in brief: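 Same ip P388 leukemia model with ip dosing; minimum effective dose taken as lowest mg/kg per dose giving %T/C ≥ 125, with concurrent mitomycin C values.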

[3] = tested on: P388; assay: Compound (51.2 mg/kg) was tested in vivo against P388 lymphocytic leukemia screen for Median survival time; type: functional, Mus musculus; method in brief: as §1
[4] = tested on: P388; assay: Compound (6.4 mg/kg) was tested in vivo against P388 lymphocytic leukemia screen for Median survival time; type: functional, Mus musculus; method in brief: as §1

`CCOC(=O)/N=N/c1c(C)c(O)c2c(c1O)[C@@H](COC(N)=O)[C@@]1(OC)[C@H]3N[C@H]3CN21` showed a T/C [1] of 180% and a minimal effective dose [2] of 0.8 mg/kg.

With `CO[C@@]12[C@H](COC(N)=O)c3c(O)c(/N=N/C(=O)c4cccnc4)c(C)c(O)c3N1C[C@@H]1N[C@@H]12` the T/C [1] was 150% and the minimal effective dose [2] was 12.8 mg/kg.

With `CO[C@@]12[C@H](COC(N)=O)c3c(O)c(/N=N/C(=O)OC(C)(C)C)c(C)c(O)c3N1C[C@@H]1N[C@@H]12` the T/C [1] was 160% and the minimal effective dose [2] was 0.8 mg/kg.

Work on `CO[C@@]12[C@H](COC(N)=O)c3c(O)c(/N=N/C(C)=O)c(C)c(O)c3N1C[C@@H]1N[C@@H]12` yielded a T/C [3] of 190% and a minimal effective dose [2] of 1.6 mg/kg.

With `CO[C@@]12[C@H](COC(N)=O)c3c(O)c(/N=N/C(=O)c4cccs4)c(C)c(O)c3N1C[C@@H]1N[C@@H]12` the T/C [4] was 140% and the minimal effective dose [2] was 0.8 mg/kg.

`CO[C@@]12[C@H](COC(N)=O)c3c(O)c(/N=N/C(=O)OCc4ccccc4)c(C)c(O)c3N1C[C@@H]1N[C@@H]12` showed a T/C [4] of 185% and a minimal effective dose [2] of 1.6 mg/kg.

In the case of `CO[C@@]12[C@H](COC(N)=O)c3c(O)c(/N=N/C(=O)OCC4c5ccccc5-c5ccccc54)c(C)c(O)c3N1C[C@@H]1N[C@@H]12`, the T/C [1] is reported as 195% and the minimal effective dose [2] is reported as 0.8 mg/kg.

`CO[C@@]12[C@H](COC(N)=O)c3c(O)c(/N=N/C(=O)c4ccccc4)c(C)c(O)c3N1C[C@@H]1N[C@@H]12` gave a T/C [1] of 150% and a minimal effective dose [2] of 0.8 mg/kg.
